Where two headings read alike, the source gives them in different places. One block for each molecule: values may come before it.
Assays:
[1] = target: GHSR; details: read-out: GHSR binding affinity Ki; cited from earlier work
[2] = Baseline dissection study, whole body distribution of radioactivity in CD1 mice; format: in vivo; details: mean ± SD (n=5)
Method in brief: (§1)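 Male CD1 mice (23-28 g) received the radiotracer i.v. via a lateral tail vein: 0.1 mCi in 0.2 ml saline, specific radioactivity ~4000 mCi/µmol. Animals were killed by cervical dislocation at set times up to 90 min. Brain regions and body organs were removed, dissected on ice, weighed and gamma-counted alongside injectate standards. Uptake was expressed as %ID/g tissue.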

[3] = Observation of pharmacological effects after tracer dose in CD1 mice; format: in vivo; details: tracer dose approximately 0.5 nmol/kg, intravenously, CD1 mice (n=30)
[4] = format: in vivo, CD1 mice; details: for Brain regional distribution: i.v., mean ± SD (n=3)
Method in brief: as §1

[5] = target: GHSR (Mus musculus, UniProt Q99P50); assay: Blocking dissection studies in mice with GHSR antagonist 2; format: in vivo, CD1 mice; details: for Whole body distribution: block with 2 (1 mg/kg), 90 min, mean ± SD (n=5), P>0.05 vs baseline
Sequence of GHSR (Mus musculus, UniProt Q99P50) (Q99P50 whole entry): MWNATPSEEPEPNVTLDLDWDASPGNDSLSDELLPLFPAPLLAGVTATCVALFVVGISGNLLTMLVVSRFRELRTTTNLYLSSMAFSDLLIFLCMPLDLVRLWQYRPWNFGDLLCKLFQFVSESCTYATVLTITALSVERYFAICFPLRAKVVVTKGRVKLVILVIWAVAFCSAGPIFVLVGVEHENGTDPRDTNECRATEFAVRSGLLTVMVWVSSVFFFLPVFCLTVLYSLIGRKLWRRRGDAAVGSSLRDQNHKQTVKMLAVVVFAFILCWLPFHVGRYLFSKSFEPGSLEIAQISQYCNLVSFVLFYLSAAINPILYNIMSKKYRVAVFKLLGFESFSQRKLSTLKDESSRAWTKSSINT
Method in brief: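 Male CD1 mice were pretreated s.c. with a GHSR blocker at 1 mg/kg, or with vehicle (saline/alcohol 9:1, 0.1 mL). Fifteen minutes later they received radiotracer i.v. (0.1 mCi in 0.2 mL saline, ~4000 mCi/µmol). Tissues were harvested 90 min after tracer and counted for radioactivity. Groups were five animals each, baseline and blockade.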

SMILES: Cc1ccccc1-c1nc2ccc(Oc3ccc(F)cc3)cc2c(=O)n1CC1CCCN(C(C)C)C1 (stereo not drawn) [N-isopropyl derivative]
Ki [1]: 0.47 nM

Whole body distribution ([2]; Adrenals, 10 min): 15.57±1.76 %injected dose /g tissue
Whole body distribution ([2]; Adrenals, 30 min): 10.77±2.65 %injected dose /g tissue
Whole body distribution ([2]; Adrenals, 90 min): 7.87±1.22 %injected dose /g tissue
Whole body distribution ([2]; Blood, 10 min): 2.14±0.13 %injected dose /g tissue
Whole body distribution ([2]; Blood, 30 min): 1.87±0.31 %injected dose /g tissue
Whole body distribution ([2]; Blood, 90 min): 2.01±0.29 %injected dose /g tissue
Whole body distribution ([2]; Heart, 10 min): 5.11±0.30 %injected dose /g tissue
Whole body distribution ([2]; Heart, 30 min): 3.91±0.55 %injected dose /g tissue
Whole body distribution ([2]; Heart, 90 min): 2.94±0.33 %injected dose /g tissue
Whole body distribution ([2]; Liver, 10 min): 18.63±1.29 %injected dose /g tissue
Whole body distribution ([2]; Liver, 30 min): 14.60±1.89 %injected dose /g tissue
Whole body distribution ([2]; Liver, 90 min): 13.46±0.97 %injected dose /g tissue
Whole body distribution ([2]; Lung, 10 min): 26.44±1.32 %injected dose /g tissue
Whole body distribution ([2]; Lung, 30 min): 24.02±8.55 %injected dose /g tissue
Whole body distribution ([2]; Lung, 90 min): 14.74±3.46 %injected dose /g tissue
Whole body distribution ([2]; Muscle, 10 min): 3.79±0.68 %injected dose /g tissue
Whole body distribution ([2]; Muscle, 30 min): 3.02±0.45 %injected dose /g tissue
Whole body distribution ([2]; Muscle, 90 min): 2.09±0.47 %injected dose /g tissue
Whole body distribution ([2]; Testis, 10 min): 1.07±0.01 %injected dose /g tissue
Whole body distribution ([2]; Testis, 30 min): 1.39±0.20 %injected dose /g tissue
Whole body distribution ([2]; Testis, 90 min): 1.96±0.14 %injected dose /g tissue
observed pharmacological effects [3]: no observed pharmacological effects
Brain regional distribution ([4]; Cerebellum, 10 min): 0.63±0.06 %injected dose /g tissue
Brain regional distribution ([4]; Cerebellum, 30 min): 0.56±0.09 %injected dose /g tissue
Brain regional distribution ([4]; Cerebellum, 60 min): 0.59±0.08 %injected dose /g tissue
Brain regional distribution ([4]; Cerebellum, 90 min): 0.59±0.10 %injected dose /g tissue
Brain regional distribution ([4]; Cortex, 10 min): 0.63±0.09 %injected dose /g tissue
Brain regional distribution ([4]; Cortex, 30 min): 0.60±0.06 %injected dose /g tissue
Brain regional distribution ([4]; Cortex, 60 min): 0.65±0.12 %injected dose /g tissue
Brain regional distribution ([4]; Cortex, 90 min): 0.66±0.15 %injected dose /g tissue
Brain regional distribution ([4]; Hippocampus, 10 min): 0.60±0.13 %injected dose /g tissue
Brain regional distribution ([4]; Hippocampus, 30 min): 0.59±0.09 %injected dose /g tissue
Brain regional distribution ([4]; Hippocampus, 60 min): 0.71±0.08 %injected dose /g tissue
Brain regional distribution ([4]; Hippocampus, 90 min): 0.65±0.12 %injected dose /g tissue
Brain regional distribution ([4]; Hypothalamus, 10 min): 0.56±0.08 %injected dose /g tissue
Brain regional distribution ([4]; Hypothalamus, 30 min): 0.58±0.08 %injected dose /g tissue
Brain regional distribution ([4]; Hypothalamus, 60 min): 0.74±0.12 %injected dose /g tissue
Brain regional distribution ([4]; Hypothalamus, 90 min): 0.86±0.20 %injected dose /g tissue
Brain regional distribution ([4]; Rest of brain, 10 min): 0.54±0.07 %injected dose /g tissue
Brain regional distribution ([4]; Rest of brain, 30 min): 0.57±0.06 %injected dose /g tissue
Brain regional distribution ([4]; Rest of brain, 60 min): 0.62±0.02 %injected dose /g tissue
Brain regional distribution ([4]; Rest of brain, 90 min): 0.54±0.08 %injected dose /g tissue
hypothalamus-to-cerebellum ratio ([4]; value reached over the 90 min observation period): 1.6
Whole body distribution ([5]; Adrenals): 10.02±1.80 %injected dose /g tissue
Whole body distribution ([5]; Blood): 2.01±0.53 %injected dose /g tissue
Whole body distribution ([5]; Heart): 3.74±0.57 %injected dose /g tissue
Whole body distribution ([5]; Liver): 14.77±1.02 %injected dose /g tissue
Whole body distribution ([5]; Lung): 16.28±3.65 %injected dose /g tissue
Whole body distribution ([5]; Muscle): 2.22±0.79 %injected dose /g tissue
Whole body distribution ([5]; Testis): 2.25±0.30 %injected dose /g tissue
specific binding ([5]; cerebral distribution in CD1 mice): 38%
SMILES: Cc1ccccc1-c1nc2ccc(Oc3ccc(F)cc3)cc2c(=O)n1C[C@H]1CCCN([11CH3])C1 [[^11C]1, (S)-6-(4-fluorophenoxy)-3-((1-[^11C]methylpiperidin-3-yl)methyl)-2-o-tolylquinazolin-4(3H)-one]

blockade of [11C]1 in the rest of the brain ([5]; blocking dose of 2 1 mg/kg s.c., 90 min after radioligand, P>0.05 (n=5)): minimal
SMILES: Cc1ccccc1-c1nc2ccc(Oc3ccc(F)cc3)cc2c(=O)n1C[C@H]1CCCNC1 [compound 2, (S)-6-(4-fluorophenoxy)-3-(piperidin-3-ylmethyl)-2-o-tolylquinazolin-4(3H)-one, reference compound]
Ki [1]: 0.9 nM
